Screening results from PubChem BioAssay.
A selection: hits, their analogues and other compounds. The true share with any hit is near 3.4%.
ERAP1 HTS inh: human ERAP1 aminopeptidase inhibitors, primary screen, biochemical, single point, plate reader. recombinant ERAP1, Leu-AMC fluorescence, 60 min. inhibition, % at 10.7 µM. 340,000 tested, 0.15% active. AID 652197, 2013;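 active = mean replicate inhibition of at least 30%, or all replicates individually reaching that 30% level; inactive = mean below 30% and not every replicate reaching it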;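 also: 0% = neutral control wells and 100% = L-leucinethiol positive control wells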
Ecoli rRNA inh: reduced GFP signal of wild-type E. coli, primary screen, bacterial rRNA inhibitor project, GFP/RFP fluorescence, OD600, single point; E. coli WT GFP vs humanized-ribosome RFP mutants, 24 h; hits give low values; DMSO median 0, no signal -100; GFP signal change (wild-type ribosome), % (concentration not given with the values); 350,000 tested, 1.6% active;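 active = significant combined selectivity score with lowered wild-type GFP, culture density cut under 30%, mutant RFP and density less affected; inactive = any of these conditions unmet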
AF4-AF9 inh: inhibitors of AF4 peptide binding to AF9, primary screen, biochemical, AlphaScreen, biotin-AF4 peptide, FLAG-AF9, single point; Protein AF-9 (Homo sapiens), P42568; inhibition, % at 10 µM; 350,000 tested, 0.47% active; AID 651704, 2012;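 active = every replicate reaching a set inhibition limit, whatever the replicate mean, cut at about 25% in these data; inconclusive = mean inhibition reaches that limit but some replicates miss it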;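 also: 0% = plate neutral control median and 100% = total signal loss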
S100A4 inh HTS: inhibitors of S100A4-myosin IIA peptide binding, primary screen, biochemical, fluorescence polarization, TAMRA-MyoIIA peptide. Protein S100-A4 (Homo sapiens), P26447. inhibition, % at 10.7 µM. 360,000 tested, 0.14% active;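 active = mean inhibition of at least 70% across replicates, with every replicate also reaching that level; inconclusive = mean inhibition reaches 70% but some replicates fall short; inactive = mean inhibition below 70%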
Target sequence (P26447 whole entry, looked up): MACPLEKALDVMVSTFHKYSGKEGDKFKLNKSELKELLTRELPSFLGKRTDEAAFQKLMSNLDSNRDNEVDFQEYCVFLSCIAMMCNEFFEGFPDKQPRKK
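Compound dosing: one dose per compound; test system: human S100A4 monomer with TAMRA-labelled myosin IIA peptide; probe or stimulus: TAMRA-labelled myosin IIA heavy-chain peptide probe, 5 nM; medium: HEPES buffer with Ca2+, pH 7.2; schedule: 5 min incubation before reading; benchmarks: neutral control DMSO, positive control TFP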
E-selectin induc: E-selectin induction in HUVECs, primary screen, imaging, HUVEC, immunofluorescence imaging, single point | normalized: neutral wells 0, TNF-alpha wells 100 | AID 686992, 2013 | 260,000 tested, 0.37% active | activation, % at 7.58 µM | P16581;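 active = mean E-selectin-positive cell signal at least 10% of the positive control, reached in at least 60% of replicates, without over 20% cell loss; inconclusive = no rule given, readout overlaps actives, possibly toxicity-flagged; inactive = the rest, including those meeting only one limit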
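Test system: HUVEC | Signal: Immunofluorescence imaging | Read-out: Percent E-selectin-positive cells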
SIRT5 inh: SIRT5 desuccinylase inhibitors, primary screen, biochemical, fluorescence imaging, single point, set 5; NAD-dependent protein deacylase sirtuin-5, mitochondrial (Homo sapiens), Q9NXA8; Purified SirT5, succinyl-peptide AMC, trypsin-coupled fluorescence; inhibition, % at 15 µM; 330,000 tested, 1.1% active; in the data active = inhibition above about 15%; inconclusive = no clear call, values can overlap the other calls
Target sequence (Q9NXA8 whole entry, looked up): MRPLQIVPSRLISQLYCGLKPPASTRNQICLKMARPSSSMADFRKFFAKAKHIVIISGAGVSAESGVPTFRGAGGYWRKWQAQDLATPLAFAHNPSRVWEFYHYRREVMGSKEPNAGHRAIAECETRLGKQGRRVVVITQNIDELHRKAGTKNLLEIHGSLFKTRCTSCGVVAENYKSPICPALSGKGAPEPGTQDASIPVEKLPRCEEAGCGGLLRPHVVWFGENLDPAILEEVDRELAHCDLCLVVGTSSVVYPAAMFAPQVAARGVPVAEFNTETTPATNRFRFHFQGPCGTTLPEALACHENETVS
An asterisk follows results filed as active; ? = inconclusive; · = no result given; ! = a repeat was not active.

SMILES	ERAP1 HTS inh	Ecoli rRNA inh	AF4-AF9 inh	S100A4 inh HTS	E-selectin induc	SIRT5 inh
C[n+]1ccccc1/C=N/O	92*!	5	-1	1	0	-1
O=[N+]([O-])c1cccnc1N1CCN(c2ccc(F)cc2)CC1	6	-32*	?	1	1	-2
Cc1noc(C)c1S(=O)(=O)Nc1cccc2c1O[C@H](CN(C)Cc1ccc(C(=O)O)cc1)[C@H](C)CN([C@H](C)CO)C2=O	-2	9	-4	-2	0	-10
C[C@@H]1CN([C@H](C)CO)C(=O)c2cccc(NC(=O)c3ccncc3)c2O[C@H]1CN(C)S(=O)(=O)c1ccccc1	-2	5	-2	1	32*	·
O=C(O)CC1(CC(=O)NCc2ccc(-c3cccs3)cc2)CCCCC1	2	-20*	·	-1	0	-4
O=C(c1cccnc1)N1CC(=O)N2[C@H](C1)[C@H](c1ccc(-c3ccc(F)cc3)cc1)[C@@H]2CO	-2	-1	31*	8	0	0
Cc1cccc(N2CCN(Cc3ccc(Br)o3)CC2)c1C	4	-24	5	-1	1	4
CN(C)/C=C/C(=O)c1ccc([N+](=O)[O-])c(CS(=O)(=O)c2ccccc2)c1	6	3	1	4	0	-1
COc1cc(C(=O)NCCCc2nc3ccccc3n2Cc2cc(C)ccc2C)cc(OC)c1OC	7	0	-14	0	0	19*
C[C@@H](NC(=O)C[C@@H]1C=C[C@@H](NC(=O)Nc2ccc3c(c2)OCO3)[C@H](CO)O1)c1ccccc1	-2	-9	0	5	0	-1
C[C@@H]1CCCCO[C@@H](CN(C)CC2CCCCC2)[C@H](C)CN([C@H](C)CO)C(=O)c2cc(NC(=O)c3ccccc3)ccc2O1	1	-7	27*	6	0	-1
CCC(=O)N1C[C@H](C)[C@H](OC)CN(C)C(=O)c2cc(NC(=O)C3CCOCC3)ccc2OC[C@@H]1C	-1	-2	-1	-2	1	·
COc1ccc(-c2csc(NC(=O)Nc3ccccc3)n2)cc1	2	-10	-11	6	0	-4
CC(C)NC(=O)NCC[C@H]1CC[C@H](NC(=O)CN(C)C)[C@H](CO)O1	3	-1	1	3	0	9
C[C@@H]1CN([C@@H](C)CO)C(=O)c2cc(Br)cnc2O[C@H]1CN(C)Cc1cccnc1	-5	-1	0	0	0	36*!
O=C(CCN1C(=O)/C(=C/c2ccco2)SC1=S)Nc1ccc(C(=O)O)c(O)c1	6	-2	6	-49	1	50*
C[C@@H]1CN([C@H](C)CO)C(=O)c2c(c3ccccc3n2C)-c2ccccc2CO[C@@H]1CN(C)S(=O)(=O)c1ccc(C(F)(F)F)cc1	-1	5	1	-1	0	32*
C[C@@H]1CN([C@H](C)CO)S(=O)(=O)c2ccc(C3=CCCCC3)cc2O[C@@H]1CN(C)Cc1ccccc1F	0	-2	9	-10	·	1
CCC(C)NC(=O)/C=C/c1cccs1 (centres undefined)	4	5	6	1	·	17*
Cc1cc(Cl)ccc1C(=O)C1CCCN(C(=O)c2ccoc2)C1 (centres undefined)	-1	-25*	4	-6	0	-1
O=C(/C=C1\NC2(CCCC2)Cc2ccccc21)C(=O)N/N=C/c1ccc(O)c(O)c1	2	-21*	4	-4	2	·
C[C@H](CO)N1C[C@H](C)[C@@H](CN(C)CC2CC2)Oc2ccc(NC(=O)c3ccncc3)cc2CC1=O	·	2	-3	·	0	2
C=CCNC(=S)N(C)[C@H]1C[C@H]2c3cc(-c4ccccc4C)ccc3CCN2C[C@H]1[C@H](C)O	0	-30*	·	1	0	1
CC(=O)N1[C@@H]2c3cccc(=O)n3C[C@H]1[C@H](CO)[C@H]2C(=O)NC1CCCC1	·	2	·	·	0	·
